Two compounds from ChEMBL document CHEMBL2346603, “Discovery of potent dipeptidyl peptidase IV inhibitors through pharmacophore hybridization and hit-to-lead optimization” (Bioorg Med Chem, 2013) can be followed below.

Each structure is given as a SMILES string. Calls of active or inactive are those of the source. The calls are words filed in the database; no cut-off is given here.

Data set [1] is described as follows: AUC (0 to infinity) in Sprague-Dawley rat blood at 30 mg/kg, po by LC-MS/MS analysis. Also on record: time infinity, dose 30 mg/kg, route oral. Conditions: whole blood. It counts as ADME, organism-based. The gist of the method:
(§1)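 Adult male SD rats (n = 4/group) got a single dose of compound in distilled water, orally or by injection. Blood (100–200 µL) was drawn from the orbit at 11 time points over 24 h. Blood drug levels were measured by LC–MS/MS.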

The nature of data set [2]: Apparent clearance in Sprague-Dawley rat blood at 10 mg/kg, iv by LC-MS/MS analysis. It counts as ADME, organism-based. On the set-up: dose 10 mg/kg, route intravenous. Conditions: whole blood, read-out: CL(app) (converted). In outline: as §1
Data set [3] in a line: Inhibition of CYP3A (unknown origin) up to 30 uM. In kind it is ADME. Conditions: human.
Data set [4] can be described thus: Apparent volume of distribution in Sprague-Dawley rat blood at 10 mg/kg, iv by LC-MS/MS analysis. Also on record: dose 10 mg/kg, route intravenous. In kind it is ADME, organism-based. Conditions: whole blood, read-out: Vz. The gist of the method:
as §1

Data set [5] concerns the target Dipeptidyl peptidase 9 (Homo sapiens) (UniProt Q86TI2). Description: Inhibition of DPP9 (unknown origin) up to 10 uM. In outline:
(§2)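 Compounds were serially diluted from DMSO into 20 mM Tris pH 7.4, 20 mM KCl, 0.1 mg/mL BSA. Enzyme was pre-incubated with compound for 10 min at ambient temperature. Reaction was started with Gly-Pro-AMC (10 µM final). Fluorescence (ex 400/em 505 nm) was read kinetically for 5–10 min or at a 10 min endpoint.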

The target of data set [6] is Dipeptidyl peptidase 8 (Homo sapiens) (UniProt Q6V1X1). Description: Inhibition of DPP8 (unknown origin) up to 10 uM. The gist of the method:
as §2

Data set [7] can be described thus: Half life in Sprague-Dawley rat blood at 30 mg/kg, po by LC-MS/MS analysis. In kind it is ADME, organism-based. On the set-up: dose 30 mg/kg, route oral. The following applies: whole blood. The gist of the method: as §1
Data set [8] can be described thus: Mean residence time (0 to infinity) in Sprague-Dawley rat blood at 30 mg/kg, po by LC-MS/MS analysis. It counts as ADME, organism-based. Also on record: dose 30 mg/kg, route oral. The following applies: whole blood. The gist of the method: as §1
The nature of data set [9]: Oral bioavailability in Sprague-Dawley rat at 30 mg/kg by LC-MS/MS analysis. The following applies: in vivo. In kind it is ADME, organism-based. The gist of the method: as §1

Sequence of Dipeptidyl peptidase 9 (Homo sapiens) (Q86TI2 2-863 limits assumed): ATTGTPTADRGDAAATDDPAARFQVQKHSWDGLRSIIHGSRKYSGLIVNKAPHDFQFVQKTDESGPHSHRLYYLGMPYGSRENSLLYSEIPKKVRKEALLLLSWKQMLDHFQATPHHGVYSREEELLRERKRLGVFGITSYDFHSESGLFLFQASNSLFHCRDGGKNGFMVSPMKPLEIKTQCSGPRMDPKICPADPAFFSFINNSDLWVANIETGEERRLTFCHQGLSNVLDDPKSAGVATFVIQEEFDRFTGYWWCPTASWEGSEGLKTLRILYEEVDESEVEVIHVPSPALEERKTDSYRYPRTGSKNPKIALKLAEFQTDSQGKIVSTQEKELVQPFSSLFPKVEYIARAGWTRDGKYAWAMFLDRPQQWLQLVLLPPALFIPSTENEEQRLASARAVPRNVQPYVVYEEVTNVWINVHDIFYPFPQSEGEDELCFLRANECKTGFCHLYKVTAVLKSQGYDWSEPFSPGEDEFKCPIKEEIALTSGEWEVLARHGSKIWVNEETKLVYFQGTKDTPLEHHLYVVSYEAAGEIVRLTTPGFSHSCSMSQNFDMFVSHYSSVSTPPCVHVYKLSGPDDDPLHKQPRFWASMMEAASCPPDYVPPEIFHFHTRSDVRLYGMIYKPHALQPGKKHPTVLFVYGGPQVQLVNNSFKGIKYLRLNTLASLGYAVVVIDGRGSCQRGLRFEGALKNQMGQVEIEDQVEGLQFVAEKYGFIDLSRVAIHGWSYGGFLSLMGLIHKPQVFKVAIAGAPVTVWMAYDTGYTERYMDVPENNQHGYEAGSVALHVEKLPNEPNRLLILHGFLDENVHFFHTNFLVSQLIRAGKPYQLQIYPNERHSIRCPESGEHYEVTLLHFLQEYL
Sequence of Dipeptidyl peptidase 8 (Homo sapiens) (Q6V1X1 whole entry, looked up): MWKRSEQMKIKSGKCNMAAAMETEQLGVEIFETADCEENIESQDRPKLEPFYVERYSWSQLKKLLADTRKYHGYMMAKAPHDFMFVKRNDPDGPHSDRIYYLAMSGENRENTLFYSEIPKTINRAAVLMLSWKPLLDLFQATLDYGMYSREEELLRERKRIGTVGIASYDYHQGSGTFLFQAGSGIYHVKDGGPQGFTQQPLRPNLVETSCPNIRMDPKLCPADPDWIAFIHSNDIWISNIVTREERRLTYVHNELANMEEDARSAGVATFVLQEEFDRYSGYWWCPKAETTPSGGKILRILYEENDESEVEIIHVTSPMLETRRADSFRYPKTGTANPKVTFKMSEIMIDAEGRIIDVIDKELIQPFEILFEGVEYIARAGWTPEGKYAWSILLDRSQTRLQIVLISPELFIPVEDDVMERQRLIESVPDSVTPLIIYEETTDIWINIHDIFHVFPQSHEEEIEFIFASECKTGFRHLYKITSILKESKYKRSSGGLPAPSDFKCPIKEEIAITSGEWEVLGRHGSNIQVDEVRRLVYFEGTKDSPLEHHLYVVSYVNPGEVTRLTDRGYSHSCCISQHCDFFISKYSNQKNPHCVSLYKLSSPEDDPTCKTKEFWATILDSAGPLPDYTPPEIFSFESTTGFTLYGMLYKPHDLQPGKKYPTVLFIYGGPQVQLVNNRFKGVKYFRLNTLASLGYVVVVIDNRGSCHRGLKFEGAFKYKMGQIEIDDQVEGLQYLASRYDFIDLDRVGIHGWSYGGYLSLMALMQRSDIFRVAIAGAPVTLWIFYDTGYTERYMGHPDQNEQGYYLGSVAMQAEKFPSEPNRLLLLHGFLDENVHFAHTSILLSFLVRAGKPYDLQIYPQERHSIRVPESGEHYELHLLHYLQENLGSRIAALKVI

Regarding `CC#CCn1c(N2CCC[C@@H](N)C2)nc2ccn(Cc3nc(C)c4ccccc4n3)c2c1=O`, the AUC(0-inf) in data set [1] turned out to be 25300 ng·h/mL. In [2], the clearance was 16.7 mL/min/kg. In addition, the “inhibition (INH)” value in data set [3] is listed as “Not Active”. For the same compound, the Vd in [4] was 4 L/kg. Also, the inhibition result in [5] and in data set [6] was “inactive” each time. Besides, the half-life in data set [7] is 4.9 h. Also, the MRT inf in [8] was 8.3 h. The compound further registered a bioavailability in data set [9] of 82.9%.
In turn, `N#Cc1ccccc1Cn1c(N2CCC[C@@H](N)C2)nc2c(Br)c[nH]c2c1=O` gave a half-life in [7] of 2 h. The compound also registered a bioavailability in data set [9] of 41%.

A word on the AUC(0-inf): it is total exposure, with the tail of the curve extrapolated. A higher AUC(0-inf) goes with more exposure. Broadly, the half-life is the time in which the quantity being followed falls by half. A higher half-life goes with slow decline. As usually defined, the MRT inf is the average time that molecules of a dose stay in the body. A word on the bioavailability: it is dose-corrected exposure relative to a reference, in per cent.
